B2AR ag: human beta-2 adrenergic receptor agonism by FAP | actives 0.43% (n = 340,000) | Am2.2-beta2AR cells, FAP receptor internalization, flow cytometry | P07550 | response, % (test concentration not listed);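 active = response above a set limit, near 3 SD of response in nonfluorescent compounds, cut at about 42% in these data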
Mdm2 ligase inh: blocks human Mdm2 ubiquitin ligase activity; Q00987; signal enhancement, % at 5 µM; actives 0.11% (n = 210,000); cell-based MDM2 ubiquitination luciferase reporter, 2 h; 0 = plate control, 100 = twice control, blank-subtracted;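 active = signal enhancement of 30% or more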;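 also: luminescence tracks abundance of the self-degrading MDM2-luciferase fusion protein; higher signal means inhibition of MDM2 E3 ligase activity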
Target sequence (Q00987 whole entry, looked up, the tested form may be a part): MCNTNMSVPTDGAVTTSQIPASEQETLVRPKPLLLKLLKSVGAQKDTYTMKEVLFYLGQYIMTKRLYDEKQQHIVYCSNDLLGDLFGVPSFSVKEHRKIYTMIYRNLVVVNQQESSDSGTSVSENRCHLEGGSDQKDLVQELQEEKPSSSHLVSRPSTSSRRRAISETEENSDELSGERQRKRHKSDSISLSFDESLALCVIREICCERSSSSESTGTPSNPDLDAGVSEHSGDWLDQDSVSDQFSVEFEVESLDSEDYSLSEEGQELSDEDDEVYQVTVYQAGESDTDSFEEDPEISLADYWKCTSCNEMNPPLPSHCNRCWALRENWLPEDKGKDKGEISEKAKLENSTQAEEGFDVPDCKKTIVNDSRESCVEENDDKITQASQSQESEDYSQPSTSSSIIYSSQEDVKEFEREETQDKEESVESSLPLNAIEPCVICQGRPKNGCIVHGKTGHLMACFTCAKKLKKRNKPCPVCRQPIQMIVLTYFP
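Timing – 2 h compound exposure at 37 °C · Assay system – mammalian cells stably expressing self-ubiquitinating, self-degrading MDM2 E3–luciferase fusion · Amount – 2000 cells seeded into each well · Measure – % luminescence enhancement versus blank-corrected plate control mean · Measured by – SteadyLite luminescence, 15 min reagent step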
XBP1 UPR activ: activators of adaptive arm of unfolded protein response (XBP1); CHO-XBP1 luciferase reporter, IRE1-XBP1 UPR activation, luminescence; percent of tunicamycin response, DMSO as zero; activation, % at 20 µM; actives 0.33% (n = 330,000);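 active = versus positive control, 20 µM dose yields 30% or more activation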;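 also: 100% = tunicamycin at 10 µg/mL and 0% = DMSO only wells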
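Material: CHO cell line with stable XBP1 luciferase reporter; buffer or medium: F12 medium containing 10% fetal bovine serum; compound: single point, 20 µM final compound, 1% DMSO; incubation: 6 h treatment, 37 °C; measured by: glow luminescence from Steady-Glo reagent; evaluation: activation, % of tunicamycin; control set: tunicamycin high, DMSO low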
Mdm2 MdmX PPI: human Mdm2/MdmX binding inhibition. O15151+Q00987. SaOS-2 split-luciferase Mdm2/MdmX complementation, luminescence. inhibition, % at 8 µM. actives 3% (n = 330,000). AID 485346;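 active = inhibition of at least 50% at 8 µM in the primary screen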
UPR CHOP act: activators of apoptotic arm of unfolded protein response (CHOP); actives 0.34% (n = 330,000); AID 449763; CHO-CHOP luciferase reporter, UPR activation, luminescence; percent of tunicamycin response over DMSO baseline; activation, % at 10 µM;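 active = at 10 µM dose, activation of 40% or more, normalized to positive control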;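 also: 100% = tunicamycin at 10 µg/mL and 0% = DMSO alone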
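assay system = CHO CHOP reporter cells | amount = 500 CHO-CHOP cells per well | buffer or medium = F12 with 10% FBS | incubation = 16-18 h cell attachment, then 6 h compound exposure, 37 °C | detection = luminescence read with Steady-Glo | read-out = percent activation relative to tunicamycin control | controls = tunicamycin high control, DMSO low control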
Dynein transport: dynein cargo transport inhibition; 3617.4 mouse cells, GR-EGFP nuclear translocation imaging; test concentration mostly 20 µM; stimulated with dexamethasone, 1 µM; active compounds read low; z-score, hits read low; actives 0.47% (n = 220,000);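 active = plate z-score of nuclear minus cytoplasmic receptor signal below a set negative limit, without overly bright fluorescence or cell loss, cut at about -3.5 in these data, passing the limit was not always enough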;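 also: z-score of nuclear minus cytoplasmic ring GR-EGFP intensity difference per well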
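Also added – dexamethasone, 1.0 µM final · Buffer or medium – tet-free, stripped-serum medium · Schedule – induction 48 h, compound 1 h, agonist 30 min · Detection – formaldehyde fixation, Hoechst nuclear stain, 10x automated fluorescence imaging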
Mdm2-MdmX conf: confirmation of human Mdm2/MdmX interaction inhibitors | shares compounds with Mdm2 MdmX PPI | Mdm2-MdmX binding, luminescent assay | inhibition, % at 8 µM | actives 55% (n = 10,000); in the data active = inhibition above about 40%
Full FLuc ctr: counter-screen for Mdm2/MdmX inhibitors: full-length luciferase; inhibition, % at 8 µM; SaOS-2 full-length luciferase counterscreen, luminescence; shares compounds with Mdm2 MdmX PPI; actives 77% (n = 6,200);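 active = mean inhibition at 8 µM reaching about 37%, which flags the compound as non-specific, limit read from the data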;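 also: p53-null SaOS-2 cells with luciferase driven by a doxycycline-inducible promoter; compound on cells about two nights before reading with doxycycline added after day one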
* = called active by the depositor; / = no result given. Hits are enriched below; roughly 3.7% of the tested compounds scored in any of these assays.

SMILES | B2AR ag | Mdm2 ligase inh | XBP1 UPR activ | Mdm2 MdmX PPI | UPR CHOP act | Dynein transport | Mdm2-MdmX conf | Full FLuc ctr
N#Cc1cc(C(=O)c2cc(Cl)ccc2O)cn(-c2ccccc2)c1=O | 0 | 2 | -2 | 4 | -1 | -0.37 | / | /
CC(C)NC(=O)N(C)C[C@@H]1Oc2c(NC(=O)C3CCOCC3)cccc2C(=O)N([C@@H](C)CO)C[C@H]1C | -2 | / | -1 | 4 | 0 | / | / | /
CN(C)S(=O)(=O)c1ccc(SCC(=O)Nc2cccc(S(=O)(=O)N3CCCC3)c2)nc1 | 6 | / | / | / | / | / | / | /
Cc1ccc(NC(=O)C2CSC3(C)CCC(=O)N23)cc1S(=O)(=O)N1CCCCCC1 (centres undefined) | -1 | / | -3 | 4 | 0 | / | / | /
Cc1cc(C)cc(N=c2c([N+](=O)[O-])nn(-c3ccc4c(c3)OCCO4)n2O)c1 | 2 | -17 | 7 | 70* | 13 | -1.2 | 65* | 45*
O=C(O)CC1c2ccccc2CCN1S(=O)(=O)c1ccc(F)cc1 (centres undefined) | -1 | / | -4 | -3 | -1 | / | / | /
COc1ccc(CNC(=O)CN2C(=O)NC(Cc3ccccc3)(c3ccccc3)C2=O)cc1OC (centres undefined) | 6 | / | -2 | 9 | 1 | / | / | /
Cc1ccc(NC2CCCN(C(=O)c3ccc4[nH]ccc4c3)C2)cc1C (centres undefined) | 7 | / | -6 | 18 | 1 | / | / | /
O=C(O)c1ccc(Cl)c(S(=O)(=O)Nc2ccccc2C(=O)Nc2ccc(Cl)cc2)c1 | 5 | / | -2 | 12 | 2 | / | / | /
CCOc1ccc(C(Nc2cccnc2)c2cc(Cl)c3cccnc3c2O)cc1 (centres undefined) | 5 | -8 | 6 | 64* | 2 | -0.9 | 65* | 43*
CCOc1cc(NC(=O)c2ccco2)c(OCC)cc1NC(=O)c1cc(OC)c(OC)c(OC)c1 | 1 | -36 | 5 | 47 | 3 | 0.62 | / | /
COc1ccc(/C=C/C(O)=C2/C(=O)N(C)C3(C)CC2c2ccccc2O3)cc1 (centres undefined) | 4 | -12 | 0 | 73* | 2 | -1.1 | 31 | /
O=C1N(c2ccccc2C(F)(F)F)O[C@@]1(c1ccccc1)C1CCCCC1 | 17 | / | 0 | 87* | 3 | / | 50* | 52*
CC1CCN(c2ccc(NC(=O)c3ccc([N+](=O)[O-])o3)cc2)CC1 | 16 | / | -9 | 46 | 16 | / | / | /
O=S(=O)(Nc1nc2ccccc2nc1Nc1cccc(S(=O)(=O)N2CCCCC2)c1)c1ccccc1 | 20 | -2 | -1 | 82* | 5 | -0.34 | 79* | 43*
O=C(COc1cccnc1[N+](=O)[O-])Nc1ccc(S(=O)(=O)N2CCOCC2)cc1 | 0 | -15 | -2 | 26 | 0 | 2.2 | / | /
CCCN(CCC)S(=O)(=O)c1ccc(C(=O)Nc2ccc(S(=O)(=O)Nc3nnc(CC)s3)cc2)cc1 | 5 | / | -5 | 3 | 3 | / | / | /
CCC(CC)NC(=O)C1CC(=O)N(CCc2ccc(F)cc2)C1 (centres undefined) | -2 | / | -4 | 19 | 0 | / | / | /
COc1ccc(/C=N/NC(N)=S)cc1OC(=O)c1cccc2ccccc12 | 7 | -19 | 12 | 61* | 8 | 0.21 | 29 | /
CCc1nn(CC(=O)NCCC2=CCCCC2)c(=O)c2cc3cc(F)ccc3n12 | 8 | / | -1 | 50* | -1 | / | 12 | /
COc1cc(C(=O)NCC(=O)Nc2c(C)cccc2C)ccc1OCC(=O)N1CCOCC1 | 3 | / | 1 | 1 | 0 | / | / | /
O=C1C=C(c2cccc(Br)c2)C[C@@H](c2ccc3c(c2)OCO3)C1 | 8 | / | -1 | -7 | 1 | / | / | /
O=C(C1CCCN(c2ncnc3c2nc2n3CCCCC2)C1)N1CCN(c2ccccc2)CC1 (centres undefined) | 4 | / | -3 | 24 | 2 | / | / | /
O=C(COC(=O)c1ccc(OC(F)F)cc1)NCc1cccs1 | 5 | / | -2 | 0 | -1 | / | / | /
COc1ccc2nc(NC(=O)CSc3nnc(C)s3)sc2c1 | 2 | -12 | 1 | 80* | 6 | -1 | -22 | /
SMILES | B2AR ag | Mdm2 ligase inh | XBP1 UPR activ | Mdm2 MdmX PPI | UPR CHOP act | Dynein transport | Mdm2-MdmX conf | Full FLuc ctr
CN(CC(=O)Nc1ccc(Cl)c(C(F)(F)F)c1)C(=O)Cn1cc([N+](=O)[O-])ccc1=O | 10 | / | -2 | -15 | -2 | / | / | /
C=C[C@H](CC(C)C)N(Cc1ccccc1)S(=O)(=O)N(Cc1ccc(OC)cc1)[C@H](C=C)CC(C)C | -5 | / | -3 | 58* | 9 | / | 0 | /
COc1ccc(-c2n[nH]c(C)c2-c2ccc(Cl)cc2)c(O)c1OC | 23 | / | 0 | 87* | 1 | -0.51 | 73* | 39*
c1coc(C2=NC(c3ccco3)C(c3ccco3)N2)c1 (centres undefined) | -13 | / | / | / | / | / | / | /
CCn1c(=O)cc(SCC(=O)N(C)Cc2ccccc2)c2ccccc21 | -11 | -8 | 2 | 51* | 3 | 0.046 | 30 | /
CCCc1cc(-c2[nH]ncc2-c2ccc(C(=O)OCC)o2)c(O)cc1O | -2 | -10 | -4 | 56* | 0 | 0.28 | 18 | /
COc1ccc(C(=O)CSc2nnc(CC(=O)Nc3ccccc3OC)n2C)cc1 | -10 | -9 | -4 | 26 | -1 | -0.15 | / | /
COc1ccc(C(=O)N/N=C(/C)c2cccc(NC(=O)c3ccccc3F)c2)cc1 | 0 | / | -2 | 53* | 3 | / | 5 | /
Cc1cc2ccccn2c1C(=O)c1ccc([N+](=O)[O-])o1 | 7 | -8 | 1 | 64* | 13 | 0.27 | 26 | /
O=C(CN1CCCc2ccccc21)N/N=C/c1ccccc1 | -8 | -19 | -2 | 0 | 3 | 1.1 | / | /
Cc1ccc(Cl)cc1S(=O)(=O)N1CCC(C(=O)NC2CCN(Cc3ccccc3)CC2)CC1 | 6 | / | 5 | 32 | 0 | / | / | /
CCCCCCN(C(=O)CCCCCN1C(=O)NC(c2ccc(C(C)(C)C)cc2)C(C(=O)OCc2ccccc2)=C1C)C(C(=O)NCCCC)c1ccc(OCC(=O)OC)c(C(=O)OC)c1 (centres undefined) | / | -6 | -2 | 77* | 4 | 0.31 | 5 | /
O=C(N/N=C/c1ccc([N+](=O)[O-])o1)c1cc(-c2ccc(-c3ccccc3)cc2)nc2ccccc12 | 17 | / | 21 | 64* | 11 | 1.8 | 57* | 84*
O=C(N/C(=C/c1ccc(Cl)cc1)c1nc2ccccc2[nH]1)c1ccco1 | -2 | -6 | -1 | -9 | 2 | 1.7 | / | /
Cc1cc(Nc2cccc(Cl)c2)nc(NCc2ccccc2)n1 | -11 | -5 | 12 | 59* | 3 | 1.6 | 40 | 62*
